This passage reports IC50 results from BindingDB's records for doi:10.1016/j.ejmech.2020.112417 (University of Houston, 2020).

pIC50: −log10 of the molar value.

As usually defined, the pIC50 is the IC50 on a negative log10 scale, so that one unit is a factor of ten.

Sequence of Nucleotide-binding oligomerization domain-containing protein 2 (Q9HC29 whole entry, the tested form may be a part): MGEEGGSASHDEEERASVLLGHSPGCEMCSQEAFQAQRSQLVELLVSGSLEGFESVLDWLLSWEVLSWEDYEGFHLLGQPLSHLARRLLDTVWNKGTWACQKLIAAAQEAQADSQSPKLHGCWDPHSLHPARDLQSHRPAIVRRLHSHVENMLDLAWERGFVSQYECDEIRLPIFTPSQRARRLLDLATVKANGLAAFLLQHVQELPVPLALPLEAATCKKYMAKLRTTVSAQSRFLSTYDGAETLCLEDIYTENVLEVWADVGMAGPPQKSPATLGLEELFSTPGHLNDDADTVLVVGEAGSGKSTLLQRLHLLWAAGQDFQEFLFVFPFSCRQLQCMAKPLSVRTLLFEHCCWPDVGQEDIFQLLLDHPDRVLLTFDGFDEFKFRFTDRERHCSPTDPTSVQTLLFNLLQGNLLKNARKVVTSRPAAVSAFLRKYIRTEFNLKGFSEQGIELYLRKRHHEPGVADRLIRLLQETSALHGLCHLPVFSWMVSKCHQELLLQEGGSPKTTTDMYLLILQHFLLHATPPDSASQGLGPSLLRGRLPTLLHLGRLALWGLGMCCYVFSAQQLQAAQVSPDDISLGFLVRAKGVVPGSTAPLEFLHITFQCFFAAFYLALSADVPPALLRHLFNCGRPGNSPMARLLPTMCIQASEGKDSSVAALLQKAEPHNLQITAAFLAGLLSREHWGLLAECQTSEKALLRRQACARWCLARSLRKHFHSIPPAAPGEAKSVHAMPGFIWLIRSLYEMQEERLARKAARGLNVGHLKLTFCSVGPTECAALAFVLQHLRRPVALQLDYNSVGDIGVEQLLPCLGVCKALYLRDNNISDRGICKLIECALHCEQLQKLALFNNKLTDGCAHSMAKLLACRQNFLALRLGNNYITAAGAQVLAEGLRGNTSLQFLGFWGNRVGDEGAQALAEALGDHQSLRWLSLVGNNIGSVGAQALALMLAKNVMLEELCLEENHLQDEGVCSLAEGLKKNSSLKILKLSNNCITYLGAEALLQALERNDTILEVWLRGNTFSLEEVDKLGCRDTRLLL

The assay has as its target Nucleotide-binding oligomerization domain-containing protein 2 (Homo sapiens, UniProt Q9HC29). The assay is described as follows: Inhibition of human NOD2 expressed in HEK293 cells coexpressing NFkappaB-SEAP reporter measured after 7 to 9 hrs by HEKBIue reporter assay. In outline: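 IC50 values reported as the mean of two or three determinations ± standard deviation.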
On the technique in general: In a reporter assay the amount or activity of a reporter protein is the signal.
`CCCS(=O)(=O)Nc1cc(OC)cc(-c2cc(-c3ccc(N4CCNCC4)cc3)cnc2C)c1` showed a negative-log IC50 (pIC50) of 5.57.

The molecule `CCS(=O)(=O)Nc1cc(OC)cc(-c2cc(-c3ccc(N4CCNCC4)cc3)cnc2C)c1` gave a pIC50 of 5.28. This pIC50 lies 0.29 log units lower than the previous one.

As to `COc1cc(NS(=O)(=O)c2ccccc2)cc(-c2cc(-c3ccc(N4CCNCC4)cc3)cnc2N)c1`, the pIC50 is 7.28.

Molecule `CCCS(=O)(=O)Nc1cc(-c2cc(-c3cccc(N4CCNCC4)c3)cnc2N)cc(F)c1OC` gave a pIC50 of 7.80.

`CCCS(=O)(=O)Nc1ccc(-c2cc(-c3ccc(N4CCNCC4)cc3)cnc2C)cc1OC` had a pIC50 of 5.53.

In the case of `CCCS(=O)(=O)Nc1cc(-c2cc(-c3ccc(N4CCNCC4)cc3)cnc2N)cc(OC)c1OC`, the pIC50 was 9.00.

`CCCS(=O)(=O)Nc1cc(-c2cc(-c3ccc(N4CCNCC4)cc3)cnc2N)ccc1OC` showed a pIC50 of 6.38. This pIC50 lies 2.62 log units lower than the previous one.

Turning to `COc1cc(NS(=O)(=O)C(C)C)cc(-c2cc(-c3ccc(N4CCNCC4)cc3)cnc2N)c1`, the pIC50 is 6.92.

In the case of `CCCS(=O)(=O)Nc1cc(-c2cc(-c3ccc(N4CCNCC4)cc3)cnc2N)cc(OC)c1C`, the pIC50 is 5.48.

On to `CCCS(=O)(=O)Nc1cc(-c2cc(-c3cccc(S(C)(=O)=O)c3)cnc2N)ccc1OC`, for which the negative-log IC50 (pIC50) was 5.58. The pIC50 values of the last two molecules are within 0.2 log units of each other.

`CC(C)Oc1cc(NS(=O)(=O)C(C)C)cc(-c2cc(-c3ccc(N4CCNCC4)cc3)cnc2N)c1` showed a negative logarithm of the IC50 (pIC50) of 6.49. This pIC50 lies 0.91 log units higher than the previous one.

For the molecule `CCCS(=O)(=O)Nc1cc(-c2cc(-c3ccc(N4CCNCC4)cc3)cnc2N)cc(C)c1OC`, the pIC50 is 6.89.

In turn, `CCOc1cc(NS(=O)(=O)C(C)C)cc(-c2cc(-c3ccc(N4CCNCC4)cc3)cnc2N)c1` had a pIC50 of 7.34. Compared with the last molecule, the pIC50 is 0.45 log units higher.

The molecule `COc1cc(-c2cc(-c3ccc(N4CCNCC4)cc3)cnc2N)cc(F)c1OC` showed a pIC50 of 6.23.

Consider `CCCS(=O)(=O)Nc1cc(-c2cc(-c3ccc(N4CCNCC4)cc3)cnc2N)cc2c1OCCO2`, for which the pIC50 was 5.61.

`CCCS(=O)(=O)Nc1cc(-c2cc(-c3ccc(N4CCNCC4)cc3)cnc2C)cc(F)c1OC` showed a pIC50 of 5.59.

`COc1cc(NS(C)(=O)=O)cc(-c2cc(-c3ccc(N4CCNCC4)cc3)cnc2C)c1` gave a negative-log IC50 (pIC50) of 5.43.

In turn, `CCCS(=O)(=O)Nc1cc(-c2cc(-c3ccc(N4CCNCC4)cc3)cnc2N)ccc1C` gave a pIC50 of 5.97.

As to `CCCS(=O)(=O)NCc1cc(-c2cc(-c3ccc(N4CCNCC4)cc3)cnc2N)ccc1OC`, the negative logarithm of the IC50 (pIC50) is 5.89.

`CCCS(=O)(=O)Nc1cc(-c2cc(-c3ccc(N4CCNCC4)cc3)cnc2N)ccc1O`: the pIC50 was under 5.30.

With `COc1cc(NS(C)(=O)=O)cc(-c2cc(-c3ccc(N4CCNCC4)cc3)cnc2N)c1`, the negative-log IC50 (pIC50) was 6.41.

`CCCS(=O)(=O)Nc1cc(-c2cc(-c3ccc(N4CCNCC4)cc3)cnc2N)cc(Cl)c1OC` had a pIC50 of 7.34. This pIC50 is 0.93 log units higher than that of the molecule before.

Molecule `CCCS(=O)(=O)N1CCOc2ccc(-c3cc(-c4ccc(N5CCNCC5)cc4)cnc3N)cc21` had a pIC50 of 6.00. This pIC50 lies 1.34 log units lower than the previous one.

As to `CCCS(=O)(=O)Nc1cc(OC)cc(-c2cc(-c3ccc(N4CCNCC4)cc3)cnc2N)c1`, the negative-log IC50 (pIC50) is 6.61.

As for `COc1cc(NS(=O)(=O)C(C)C)cc(-c2cc(-c3ccc(N4CCNCC4)cc3)cnc2C)c1`, the pIC50 was 6.28. Compared with the last molecule, the pIC50 is 0.33 log units lower.

Take `CCCS(=O)(=O)Nc1cc(-c2cc(-c3ccc(N4CCNCC4)cc3)cnc2N)cc(F)c1OC`: the pIC50 was 7.59.

`CCCS(=O)(=O)N1CCc2ccc(-c3cc(-c4ccc(N5CCNCC5)cc4)cnc3N)cc21` showed a pIC50 of 5.62. This pIC50 is 1.97 log units lower than that of the molecule before.

With `CCCS(=O)(=O)Nc1cc(-c2cncc(-c3ccc(N4CCNCC4)cc3)c2)cc(F)c1OC`, the negative-log IC50 (pIC50) was 6.45.
